Entries after “also recorded” stand apart in the source; their conditions may differ. Counter-ions that a name gives are not always drawn.
Tests used:
[1] = Plasma pharmacokinetics after first IPI-504 dose; type: in vivo, human; conditions: for Time of peak plasma concentration: relative to the 30-minute infusion
[2] = tested on: androgen-dependent and androgen-independent prostate cancer xenografts; conditions: 3 (Solit et al); cited from earlier work
[3] = cited from earlier work
[4] = tested on: castration-resistant prostate cancer (CRPC); conditions: cited from earlier work
[5] = twice-weekly; cited from earlier work
[6] = tested on: castration-resistant prostate cancer (CRPC); experiment: Phase 2 trial: PSA response / antitumor outcome; type: in vivo, human
Outline: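 Adults (>18 years) with progressive CRPC (two serial PSA rises or progressive radiographic metastases, serum testosterone < 50 […]). Group A was chemotherapy-naïve; Group B had radiographic metastases, progression on or intolerance to docetaxel, and ≤3 prior chemotherapy regimens. Test compound 400 mg/m2 given as a 30-min IV infusion on days 1, 4, 8 and 11 of 21-day cycles; later continuation allowed at 300 mg/m2.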

[7] = 17-AAG: ref 5; IPI-504: ref 6; cited from earlier work
[8] = tested on: cytochrome P450 3A4 (CYP3A4); conditions: in vitro; cited from earlier work
[9] = tested on: patients with castration-resistant prostate cancer (CRPC); experiment: Phase 2 trial: treatment-emergent adverse events; type: in vivo, human
[10] = plasma after first IPI-504 dose 400 mg/m^2 iv
[11] = Grade ≥ 3, N=19, IPI-504 400 mg/m^2 iv
[12] = TEAE in > 25% of study population, N=19
[13] = any grade, N=19, IPI-504 400 mg/m^2 iv
[14] = of the 19 patients enrolled and treated

With CO[C@H]1/C=C/C=C(\C)C(=O)NC2=CC(=O)C(N)=C(C[C@@H](C)C[C@H](OC)[C@H](O)[C@@H](C)/C=C(\C)[C@@H]1OC(N)=O)C2=O [17-AG] the “mean T1/2” value [1, 10] was 5.2 h, the “Time of peak plasma concentration” value [1] was “ranging from the end of the infusion to 1.5 hours post-infusion” and the “Share of the total measured exposure” value ([1]; sum of IPI-504, 17-AAG and 17-AG without adjustment for molecular weight) was “approximately 68%”.
For C=CCNC1=C2C[C@@H](C)C[C@H](OC)[C@H](O)[C@@H](C)/C=C(\C)[C@H](OC(N)=O)[C@@H](OC)/C=C\C=C(/C)C(=O)NC(=CC1=O)C2=O [17-AAG, 17-allylamine-17-demethoxygeldanamycin, reference compound], the “Growth of prostate cancer xenografts” value [2] is listed as “dose-dependent growth inhibition”, the “Mean AUC0-∞” value [1, 10] is listed as 9,847 ng*hr/mL and the “mean T1/2” value [1, 10] is listed as 1.4 h. The “Time of peak plasma concentration” value [1] was “at the end of the infusion”, the “Hepatotoxicity in phase I trials” value [3] was “dose limiting toxicity” and the “Antitumor activity in clinical trials in patients with CRPC” value [4] was “negligible antitumor activity”.
In the case of C=CCNc1c(O)cc2c(O)c1C[C@@H](C)C[C@H](OC)[C@H](O)[C@@H](C)/C=C(\C)[C@H](OC(N)=O)[C@@H](OC)/C=C\C=C(/C)C(=O)N2 [IPI-504, retaspimycin hydrochloride], the “Maximum tolerated dose as a single agent” value [5] is listed as at least 400 mg/m^2, the “Patients achieving ≥ 50% post-treatment decline in PSA (PSA response)” value ([6]; Groups A and B, N=19) is listed as “No PSA responses; also recorded: No patients” and the “PSA decline from baseline in one patient” value ([6]; one Group A (chemotherapy-naïve) patient) is listed as 48%. The “Time on treatment of the patient with PSA decline” value ([6]; one Group A patient) was 9 cycles, the “Time on study until discontinuation due to disease progression” value ([6]; one Group A patient, after the interim analysis) was “approximately 2 years” and the Overall antitumor activity ([6]; single agent, 400 mg/m^2) was “minimal effect on PSA or tumor burden; also recorded: negligible antitumor activity”. For the same compound, the AUC ([1]; human, in vivo, 400 mg/m^2) was 26400 ng·h/mL, the AUC(0-inf) ([1]; human, in vivo, iv, 400 mg/m2) was 11700 ng·h/mL and the “Time of peak plasma concentration” value [1] was “at the end of the infusion”. For the same compound, the Solubility [7] was “water-soluble”, the “Involvement of CYP3A4 in metabolism” value [8] was “involved in the metabolism” and the “Grade 3 AST elevation in the patient who died of hepatic failure” value ([9]; 1 day before hepatic failure, at study drug administration) was 339 U/L. For the same compound, the “AST elevation (Grade 4) in the second patient” value ([9]; Cycle 1, Dose 2, from 32 U/L at baseline) was 863 U/L, the “ALT elevation (Grade 3) in the second patient” value ([9]; Cycle 1, Dose 2, from a normal baseline level) was 659 U/L and the “AST elevation (Grade 3) in one patient” value ([9]; Cycle 2, Dose 3, prompted study drug discontinuation, returned to normal 4 days later) was 397 U/L. The “ALT Increased, patients with TEAE (Grade ≥ 3)” value [9, 11] was 1 (5) n (%), the “AST Increased, patients with TEAE (Grade ≥ 3)” value [9, 11] was 2 (11) n (%) and the “Anemia, patients with TEAE (Grade ≥ 3)” value [9, 11] was 1 (5) n (%). For the same compound, the “Anorexia, patients with TEAE (Grade ≥ 3)” value [9, 11] was 1 (5) n (%), the “Anxiety, patients with TEAE (Grade ≥ 3)” value [9, 11] was 0 n (%) and the “Arthralgia, patients with TEAE (Grade ≥ 3)” value [9, 11] was 0 n (%). The “Back Pain, patients with TEAE (Grade ≥ 3)” value [9, 11] was 1 (5) n (%), the “Constipation, patients with TEAE (Grade ≥ 3)” value [9, 11] was 0 n (%) and the “Dehydration, patients with TEAE (Grade ≥ 3)” value [9, 11] was 3 (16) n (%). For the same compound, the “Diarrhea, patients with TEAE (Grade ≥ 3)” value [9, 11] was 1 (5) n (%), the “Fatigue, patients with TEAE (Grade ≥ 3)” value [9, 11] was 1 (5) n (%) and the “Headache, patients with TEAE (Grade ≥ 3)” value [9, 11] was 0 n (%). The “Hypokalemia, patients with TEAE (Grade ≥ 3)” value [9, 11] was 0 n (%), the “Hyponatremia, patients with TEAE (Grade ≥ 3)” value [9, 11] was 2 (11) n (%) and the “Infusion Site Pain, patients with TEAE (Grade ≥ 3)” value [9, 11] was 0 n (%). For the same compound, the “Musculoskeletal Pain, patients with TEAE (Grade ≥ 3)” value [9, 11] was 0 n (%), the “Myalgia, patients with TEAE (Grade ≥ 3)” value [9, 11] was 0 n (%) and the “Nausea, patients with TEAE (Grade ≥ 3)” value [9, 11] was 1 (5) n (%). The “Pain in Extremity, patients with TEAE (Grade ≥ 3)” value [9, 11] was 0 n (%), the “Pneumonia, patients with TEAE (Grade ≥ 3)” value [9, 11] was 2 (11) n (%) and the “Pyrexia, patients with TEAE (Grade ≥ 3)” value [9, 11] was 0 n (%). For the same compound, the “Vomiting, patients with TEAE (Grade ≥ 3)” value [9, 11] was 1 (5) n (%), the “Anorexia, share of study population” value [9, 12] was 26% and the “Arthralgia, share of study population” value [9, 12] was 26%. For the same compound, the “ALT Increased, patients with any TEAE” value [9, 13] was 2 (11) n (%), the “AST Increased, patients with any TEAE” value [9, 13] was 2 (11) n (%) and the “Anemia, patients with any TEAE” value [9, 13] was 4 (21) n (%). The “Anorexia, patients with any TEAE” value [9, 13] was 5 (26) n (%), the “Anxiety, patients with any TEAE” value [9, 13] was 2 (11) n (%) and the “Arthralgia, patients with any TEAE” value [9, 13] was 5 (26) n (%). The “Back Pain, patients with any TEAE” value [9, 13] was 2 (11) n (%), the “Constipation, patients with any TEAE” value [9, 13] was 4 (21) n (%) and the “Dehydration, patients with any TEAE” value [9, 13] was 4 (21) n (%). The “Diarrhea, patients with any TEAE” value [9, 13] was 8 (42) n (%), the “Fatigue, patients with any TEAE” value [9, 13] was 6 (32) n (%) and the “Headache, patients with any TEAE” value [9, 13] was 2 (11) n (%). For the same compound, the “Hypokalemia, patients with any TEAE” value [9, 13] was 2 (11) n (%), the “Hyponatremia, patients with any TEAE” value [9, 13] was 2 (11) n (%) and the “Infusion Site Pain, patients with any TEAE” value [9, 13] was 4 (21) n (%). For the same compound, the “Musculoskeletal Pain, patients with any TEAE” value [9, 13] was 3 (16) n (%), the “Myalgia, patients with any TEAE” value [9, 13] was 3 (16) n (%) and the “Pain in Extremity, patients with any TEAE” value [9, 13] was 4 (21) n (%). For the same compound, the “Pneumonia, patients with any TEAE” value [9, 13] was 2 (11) n (%), the “Pyrexia, patients with any TEAE” value [9, 13] was 3 (16) n (%) and the “Vomiting, patients with any TEAE” value [9, 13] was 4 (21) n (%). For the same compound, the “Nausea, patients with any TEAE” value ([9]; any grade, N=19, IPI-504 400 mg/m^2 iv days 1, 4, 8, 11 of 21-day cycle) was 9 (47) n (%), the “Patients reported with treatment-emergent AEs (TEAEs), number” value [9, 14] was 18 patients and the “Patients whose TEAEs resulted in death, percent” value [9, 14] was 11%. The “Patients with CTCAE Grade 3 or higher TEAEs, number” value [9, 14] was 11 patients and the “Patients with CTCAE Grade 3 or higher TEAEs, percent” value [9, 14] was 58%.

From publication PMC3166448 (Urology, 2011)
